Screening results: PubChem, several laboratories
In the library only some 2.1% were active in any assay of this set; here they are far more common.
CRFBP-R2 block = CRF-BP/CRF-R2 complex antagonism; HEK293 CRF-R2/CRF-BP, CRF-induced calcium fluorescence; inhibition, % at 11.8 µM; 0.59% of 350,000 active; AID 588475;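 active means inhibition of the ligand-induced calcium signal above about 50% at the single tested concentration, limit read from the data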
CRFBP-R2 agonist = agonists of human CRF-binding protein/CRF-R2 receptor complex; HEK293 CRF-R2/CRF-BP, calcium dye fluorescence (FLIPR); percent of saturating CRF peptide response; activation, % at 13.2 µM; 0.46% of 350,000 active; AID 588473;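 active means activation of at least 50%, plus an integration ratio under a set limit after plate pattern correction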
beta cell repl = inducers of beta-cell replication in MIN6 cells. MIN6 cells proliferation, ATPlite luminescence, 48 h; cells starved in 0.2% serum; 100% = growth in 10% serum. 0.29% of 330,000 active. proliferation, % at 10 µM;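 active means compounds whose signal lies at least 3.5 SD above the mean of all wells on their plate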
UCH37 inh = inhibitors of human deubiquitinating enzyme UCH37; Q9Y5K5; purified proteasome/UCH37, Ub-AMC cleavage fluorescence; inhibition, % (no concentration beside the values); 0.33% of 330,000 active; AID 588478;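 active means mean inhibition over replicate wells above about 20%, limit read from the data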
Target sequence (Q9Y5K5 whole entry, looked up): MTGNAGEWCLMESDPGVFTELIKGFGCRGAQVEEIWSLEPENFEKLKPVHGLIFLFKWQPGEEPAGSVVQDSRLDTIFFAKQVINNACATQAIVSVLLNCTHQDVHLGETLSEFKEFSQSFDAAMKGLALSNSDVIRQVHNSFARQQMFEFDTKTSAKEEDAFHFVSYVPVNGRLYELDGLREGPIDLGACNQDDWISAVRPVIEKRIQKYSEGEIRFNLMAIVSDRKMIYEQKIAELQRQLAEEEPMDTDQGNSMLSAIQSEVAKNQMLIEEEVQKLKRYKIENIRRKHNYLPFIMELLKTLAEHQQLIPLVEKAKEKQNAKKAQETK
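Schedule: 30 min plus 25 min, room temperature / Material: human UCH37 within purified proteasomes / Technique: AMC fluorescence intensity at 355/460 nm / Buffer or medium: pH 7.4 Tris-HCl (50 mM) with ovalbumin, ATP-MgCl2, DTT / Controls: wells without proteasome as full block, compound-free enzyme plus substrate as uninhibited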
Cardio protect = myocardial damage modulation in H9c2 cells; H9c2 cardiomyocytes, H2O2 injury protection, ATPLite, 2 h; protection from H2O2 cell death, % at 20 µM; 0.63% of 360,000 active; AID 588492;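 active means compounds giving at least 50% protection of heart cells from peroxide-induced death in the single-dose screen, raw or plate-pattern-corrected value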
iPSC survival up = enhancers of human iPSC single-cell survival | hiPSC single-cell survival, ATPlite luminescence; 100% = ROCK inhibitor wells, 0% = DMSO | survival enhancement, % at 20 µM | 0.044% of 360,000 active; in the data active means survival enhancement above about 18%;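 further: cells exposed to compounds for 16 hours before the ATP read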
Large screens that a line does not name were inactive.

Cn1c(NCc2ccco2)nc2c1c(=O)n(Cc1ccc(Cl)cc1)c(=O)n2C	Cardio protect 51.2
O=[N+]([O-])c1ccccc1NN=Cc1ccccc1F	none (no result: CRFBP-R2 block, CRFBP-R2 agonist, beta cell repl, Cardio protect, iPSC survival up)
COc1ccc(-c2nnc(NC(=O)c3ccc(S(=O)(=O)N4CCCc5ccccc54)cc3)o2)cc1	Cardio protect 63
O=C(Nc1cccc(Cl)c1)c1nc[nH]c1C(=O)NCCCNC(=O)c1[nH]cnc1C(=O)Nc1cccc(Cl)c1	Cardio protect 79.8 (no result: UCH37 inh)
COC(=O)C1CC(=NNS(=O)(=O)c2ccc(C)cc2)c2ccsc2C1 (stereo unspecified)	none (no result: CRFBP-R2 block, CRFBP-R2 agonist, beta cell repl, Cardio protect, iPSC survival up)
CCSc1nc2ccccc2n1CC(=O)N1CCCCC1	CRFBP-R2 block 85.7
Cc1cc(C(=O)NN=Cc2ccccc2[N+](=O)[O-])c(C)o1	none (no result: CRFBP-R2 block, CRFBP-R2 agonist, beta cell repl, Cardio protect, iPSC survival up)
CCOc1ccc(-n2c(SCc3ccc([N+](=O)[O-])cc3)nnc2-c2ccc(OC)cc2)cc1	CRFBP-R2 block 53 (no result: UCH37 inh)
Cc1ccc(-c2ccc(=O)n(Cc3cc(C)ccc3C)n2)cc1	CRFBP-R2 block 123.3
C[C@@]12C(=O)OC(=O)[C@]1(C)C1CCC2O1	Cardio protect 67.0 (no result: UCH37 inh)
O=[N+]([O-])c1cc(Cl)cc(C=NNc2ccccn2)c1O	none (no result: CRFBP-R2 block, CRFBP-R2 agonist, beta cell repl, Cardio protect, iPSC survival up)
COc1cccc(/C=N/NC(=O)C(=O)N/N=C/c2cccc(OC)c2O)c1O	Cardio protect 66 (no result: beta cell repl, UCH37 inh)
Cc1c(C=O)c(Cl)n(C)c(=O)c1C#N	UCH37 inh 21.3
COc1ccccc1NC(=O)c1ccccc1Nc1ccccc1	none
Cc1ccc(NC(=O)CCC(=O)N/N=C/c2ccccc2O)cc1	Cardio protect 51.8 (no result: UCH37 inh)
CC(C)(C)OC(=O)N1CCC(NC(=O)c2nc[nH]c2C(=O)NCC(=O)OCc2ccccc2)CC1	Cardio protect 72.2
O=C(Nc1ccn(CCCNCc2ccccc2)c(=O)n1)OCc1ccccc1	none (no result: beta cell repl, UCH37 inh)
O=C(Nc1cccc(/C=C/c2ccccn2)c1)c1ccc(-n2cncn2)cc1	Cardio protect 69
COc1ccc(C2=NOC(C)(c3nnc(Cc4ccccc4)o3)C2)cc1 (stereo unspecified)	UCH37 inh 29.2
C#CCOCCOCCOCCNc1nc(N2CCN(C(=O)CCCCCCCCCCNC(=O)Cn3cc(C[C@@H](C)O)nn3)CC2)nc(N2CCN(C(=O)CCCCCCCCCCNC(=O)[C@H](CCCCN)n3cc(C[C@@H](C)CC)nn3)CC2)n1	none (no result: UCH37 inh)
COc1ccc(N2CCN(C(=O)c3cc(=O)c4cc(C)c(C)cc4o3)CC2)cc1	CRFBP-R2 block 110.8
O=[N+]([O-])c1cc(Cl)cc(/C=N/Nc2nc3ccccc3s2)c1O	CRFBP-R2 block 81.5 (no result: UCH37 inh)
CCn1c(N2CCN(C(=O)c3ccco3)CC2)nc2ccccc21	none
Cc1ccc(S(=O)(=O)NCC(=O)OCc2cc(=O)oc3cc(C)ccc23)cc1	none
Cc1ccc(N=Cc2cc(Br)cc(Cl)c2O)cc1	Cardio protect 75.5
CSCC[C@H](NC(=O)OC(C)(C)C)C(=O)NN=Cc1cccc2cccnc12	none (no result: CRFBP-R2 block, CRFBP-R2 agonist, beta cell repl, Cardio protect, iPSC survival up)
COc1ccc(N2CCN(C(=O)c3cc(=O)c4cc(C)ccc4o3)CC2)cc1	none
O=C1CCc2nc3ccccc3c(=O)n2N1	CRFBP-R2 block 80.2
O=S(=O)(c1cccc2nsnc12)N1CCc2ccccc2C1	CRFBP-R2 block 52.3
COc1cc(C=Nn2cc(-c3ccccc3)[nH]c2=S)cc(OC)c1O	none (no result: CRFBP-R2 block, CRFBP-R2 agonist, beta cell repl, Cardio protect, iPSC survival up)
CC(C)(C)OC(=O)CNC(=O)c1[nH]cnc1C(=O)NC1CCN(C(=O)OC(C)(C)C)CC1	none (no result: Cardio protect, iPSC survival up)
CCOC(=O)Cc1csc(NN=Cc2ccccc2OC)n1	none (no result: CRFBP-R2 block, CRFBP-R2 agonist, beta cell repl, Cardio protect, iPSC survival up)
COc1ccc(-c2csc(C)n2)cc1OC	none
COc1ccc(CCNC(=O)C(=O)NCC2OCCN2S(=O)(=O)c2ccc(OC)cc2)cc1 (stereo unspecified)	CRFBP-R2 block 64
O=C(Nc1ccccc1)c1nc[nH]c1C(=O)NCCCCNC(=O)c1[nH]cnc1C(=O)Nc1ccccc1	Cardio protect 80.6
CON=Cc1ccc(Sc2ccccc2N)c([N+](=O)[O-])c1	none (no result: CRFBP-R2 block, CRFBP-R2 agonist, beta cell repl, Cardio protect, iPSC survival up)
CCN(CC)C(=O)C1CCCN(c2ccc([N+](=O)[O-])cc2C=NNC(=O)c2ccccc2)C1 (stereo unspecified)	none (no result: CRFBP-R2 block, CRFBP-R2 agonist, beta cell repl, Cardio protect, iPSC survival up)
Cc1ccc(S(=O)(=O)c2cc3ccccc3oc2=Nc2ccc3c(c2)OCO3)cc1	none
CCCCn1c(=O)[nH]c(=O)c2c1nc(Cn1ncc(Cl)c(Cl)c1=O)n2CCC	iPSC survival up 20.0 (no result: UCH37 inh)
COc1ccc(-c2cc(C(=O)Nc3ccc(O)cc3)c3ccccc3n2)cc1OC	none
CCOC(=O)N1CCN(C(=O)CSc2nc3ccccc3c(=O)n2-c2ccccc2)CC1	Cardio protect 52.1
CCOC(=O)N1CCc2c(sc(NC(=O)CN3CCOCC3)c2C(=O)Nc2ccccc2)C1	Cardio protect 50.0
C[C@@H](NC(=O)c1nc[nH]c1C(=O)OCc1ccccc1)c1ccccc1	none
